Test results published in ChEMBL document CHEMBL5329156, “Discovery and development of novel substituted monohydrazides as potent antifungal agents” (RSC Med Chem, 2023).
In brackets after ≈: the same amount, converted by molar mass.

What was measured:
Format in all cases: functional
[1] = test system: Candida albicans; assay: Antifungal activity against Candida albicans ATCC 10231 assessed as fungal growth inhibition by double dilution method
Method in brief: (§1)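 Broth microdilution after CLSI M27-A3/M38-A2 with minor changes. Single colony grown overnight in YPD at 35 °C, 200 rpm. Compound final range 0.06-31.3 µg/mL; incubated 48 h at 35 °C.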

[2] = test system: Candida albicans; assay: Antifungal activity against Candida albicans ATCC 64124 assessed as fungal growth inhibition by double dilution method
Method in brief: (§2)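 Broth microdilution after CLSI M27-A3/M38-A2 with minor modifications. A single colony was grown overnight in YPD at 35 °C with shaking at 200 rpm. Cells were mixed 1:1 with compound (final 0.06-31.3 µg/mL, from DMSO stocks) and incubated 48 h at 35 °C.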

[3] = test system: Candida albicans; assay: Antifungal activity against itraconazole/fluconazole susceptible Candida albicans ATCC MYA-2876 assessed as fungal growth inhibition by double dilution method; method in brief: as §2
[4] = test system: Candida albicans; assay: Antifungal activity against itraconazole/fluconazole resistant Candida albicans ATCC 90819 assessed as fungal growth inhibition by double dilution method; method in brief: as §2
[5] = test system: Candida albicans; assay: Antifungal activity against itraconazole/fluconazole susceptible Candida albicans ATCC MYA-2310 assessed as fungal growth inhibition by double dilution method; method in brief: as §2
[6] = test system: Candida albicans; assay: Antifungal activity against itraconazole/fluconazole resistant Candida albicans ATCC MYA-1237 assessed as fungal growth inhibition by double dilution method; method in brief: as §2
[7] = test system: Candida albicans; assay: Antifungal activity against itraconazole/fluconazole resistant Candida albicans ATCC MYA-1003 assessed as fungal growth inhibition by double dilution method; method in brief: as §2
[8] = test system: Nakaseomyces glabratus; assay: Antifungal activity against Candida glabrata ATCC 2001 assessed as fungal growth inhibition by double dilution method; method in brief: as §1
[9] = test system: Pichia kudriavzevii; assay: Antifungal activity against Pichia kudriavzevii ATCC 6258 assessed as fungal growth inhibition by double dilution method; method in brief: as §1
[10] = test system: Nakaseomyces glabratus; assay: Antifungal activity against Candida glabrata ATCC 22019 assessed as fungal growth inhibition by double dilution method; method in brief: as §1
[11] = test system: [Candida] auris; assay: Antifungal activity against Candida auris AR Bank # 0384 assessed as fungal growth inhibition by double dilution method; settings: Candidozyma auris; method in brief: as §1
[12] = test system: [Candida] auris; assay: Antifungal activity against Candida auris AR Bank # 0390 assessed as fungal growth inhibition by double dilution method; settings: Candidozyma auris; method in brief: as §1
[13] = test system: Cryptococcus neoformans; assay: Antifungal activity against Cryptococcus neoformans ATCC MYA-895 assessed as fungal growth inhibition by double dilution method; method in brief: as §1
[14] = test system: Aspergillus terreus; assay: Antifungal activity against Aspergillus terreus ATCC MYA-3633 assessed as fungal growth inhibition by double dilution method
[15] = test system: Aspergillus fumigatus; assay: Antifungal activity against Aspergillus fumigatus NRRL 163 assessed as fungal growth inhibition by double dilution method
[16] = test system: Aspergillus flavus; assay: Antifungal activity against Aspergillus flavus ATCC MYA-3631 assessed as fungal growth inhibition by double dilution method
[17] = test system: Aspergillus nidulans; assay: Antifungal activity against Aspergillus nidulans ATCC 38163 assessed as fungal growth inhibition by double dilution method
[18] = test system: Aspergillus fumigatus; assay: Antifungal activity against Aspergillus fumigatus NRRL 5109 assessed as fungal growth inhibition by double dilution method
[19] = test system: Aspergillus fumigatus; assay: Antifungal activity against Aspergillus fumigatus NRRL 6113 assessed as fungal growth inhibition by double dilution method

| SMILES | MIC [1] [µg/mL] | MIC [2] [µg/mL] | MIC [3] [µg/mL] | MIC [4] [µg/mL] | MIC [5] [µg/mL] | MIC [6] [µg/mL] | MIC [7] [µg/mL] | MIC [8] [µg/mL] | MIC [9] [µg/mL] | MIC [10] [µg/mL] | MIC [11] [µg/mL] | MIC [12] [µg/mL] | MIC [13] [µg/mL] | MIC [14] [µg/mL] | MIC [15] [µg/mL] | MIC [16] [µg/mL] | MIC [17] [µg/mL] | MIC [18] [µg/mL] | MIC [19] [µg/mL] |
| --- | --- | --- | --- | --- | --- | --- | --- | --- | --- | --- | --- | --- | --- | --- | --- | --- | --- | --- | --- |
| O=C(NNc1ccc(F)cc1)c1cccc(F)n1 | 0.24 (≈ 0.963 µM) | 0.98 (≈ 3.93 µM) | 1.95 (≈ 7.82 µM) | 1.95 (≈ 7.82 µM) | 3.9 (≈ 15.6 µM) | 1.95 (≈ 7.82 µM) | 0.98 (≈ 3.93 µM) | 15.6 (≈ 62.6 µM) | 0.49 (≈ 1.97 µM) | 3.9 (≈ 15.6 µM) | 1.95 (≈ 7.82 µM) | 0.98 (≈ 3.93 µM) | 0.49 (≈ 1.97 µM) | 1.95 (≈ 7.82 µM) | 31.3 (≈ 126 µM) | 7.8 (≈ 31.3 µM) | 0.98 (≈ 3.93 µM) | 15.6 (≈ 62.6 µM) | 15.6 (≈ 62.6 µM) |
| COc1ccc(NNC(=O)c2ccc(F)cn2)cc1 | 0.24 (≈ 0.919 µM) | 0.98 (≈ 3.75 µM) | 0.98 (≈ 3.75 µM) | 0.98 (≈ 3.75 µM) | 0.98 (≈ 3.75 µM) | 0.49 (≈ 1.88 µM) | 0.49 (≈ 1.88 µM) | 1.95 (≈ 7.46 µM) | 0.24 (≈ 0.919 µM) | 3.9 (≈ 14.9 µM) | 3.9 (≈ 14.9 µM) | 0.49 (≈ 1.88 µM) | ≤ 0.06 | 31.3 (≈ 120 µM) | > 31.3 | > 31.3 | 1.95 (≈ 7.46 µM) | > 31.3 | > 31.3 |
| O=C(NNc1ccc(F)cc1)c1nc(F)ccc1F | 0.24 (≈ 0.898 µM) | 0.98 (≈ 3.67 µM) | 0.98 (≈ 3.67 µM) | 0.98 (≈ 3.67 µM) | 0.98 (≈ 3.67 µM) | 0.98 (≈ 3.67 µM) | 0.49 (≈ 1.83 µM) | 15.6 (≈ 58.4 µM) | 0.24 (≈ 0.898 µM) | 7.8 (≈ 29.2 µM) | 1.95 (≈ 7.3 µM) | 0.98 (≈ 3.67 µM) | 0.49 (≈ 1.83 µM) | 1.95 (≈ 7.3 µM) | 31.3 (≈ 117 µM) | 7.8 (≈ 29.2 µM) | 0.49 (≈ 1.83 µM) | 15.6 (≈ 58.4 µM) | > 31.3 |
| COc1ccc(NNC(=O)c2nc(F)ccc2F)cc1 | 1.95 (≈ 6.98 µM) | 1.95 (≈ 6.98 µM) | 1.95 (≈ 6.98 µM) | 1.95 (≈ 6.98 µM) | 1.95 (≈ 6.98 µM) | 0.98 (≈ 3.51 µM) | 0.98 (≈ 3.51 µM) | 7.8 (≈ 27.9 µM) | 0.98 (≈ 3.51 µM) | 7.8 (≈ 27.9 µM) | 3.9 (≈ 14 µM) | 0.98 (≈ 3.51 µM) | 0.98 (≈ 3.51 µM) | 31.3 (≈ 112 µM) | 31.3 (≈ 112 µM) | > 31.3 | 1.95 (≈ 6.98 µM) | 15.6 (≈ 55.9 µM) | 31.3 (≈ 112 µM) |
| COc1cccc(NNC(=O)c2cccc(F)n2)c1 | 0.98 (≈ 3.75 µM) | 0.98 (≈ 3.75 µM) | 0.49 (≈ 1.88 µM) | 3.9 (≈ 14.9 µM) | 1.95 (≈ 7.46 µM) | 1.95 (≈ 7.46 µM) | 0.98 (≈ 3.75 µM) | 15.6 (≈ 59.7 µM) | 0.24 (≈ 0.919 µM) | 3.9 (≈ 14.9 µM) | 1.95 (≈ 7.46 µM) | 0.98 (≈ 3.75 µM) | 0.49 (≈ 1.88 µM) | 3.9 (≈ 14.9 µM) | 15.6 (≈ 59.7 µM) | > 31.3 | 1.95 (≈ 7.46 µM) | 7.8 (≈ 29.9 µM) | > 31.3 |
| O=C(NNc1cccc(F)c1)c1nc(F)ccc1F | 0.98 (≈ 3.67 µM) | 0.98 (≈ 3.67 µM) | 1.95 (≈ 7.3 µM) | 3.9 (≈ 14.6 µM) | 1.95 (≈ 7.3 µM) | 1.95 (≈ 7.3 µM) | 0.98 (≈ 3.67 µM) | 15.6 (≈ 58.4 µM) | 0.49 (≈ 1.83 µM) | 7.8 (≈ 29.2 µM) | 1.95 (≈ 7.3 µM) | 1.95 (≈ 7.3 µM) | ≤ 0.06 | 3.9 (≈ 14.6 µM) | > 31.3 | > 31.3 | 1.95 (≈ 7.3 µM) | > 31.3 | > 31.3 |
| COc1ccc(NNC(=O)c2ccc(F)cc2F)cc1 | 0.98 (≈ 3.52 µM) | 1.95 (≈ 7.01 µM) | 1.95 (≈ 7.01 µM) | 1.95 (≈ 7.01 µM) | 1.95 (≈ 7.01 µM) | 1.95 (≈ 7.01 µM) | 1.95 (≈ 7.01 µM) | 3.9 (≈ 14 µM) | 0.98 (≈ 3.52 µM) | 7.8 (≈ 28 µM) | 1.95 (≈ 7.01 µM) | 1.95 (≈ 7.01 µM) | 0.98 (≈ 3.52 µM) | 31.3 (≈ 112 µM) | > 31.3 | > 31.3 | 1.95 (≈ 7.01 µM) | > 31.3 | > 31.3 |
| O=C(NNc1ccc(F)cc1)c1ncc(F)cc1F | 0.98 (≈ 3.67 µM) | 1.95 (≈ 7.3 µM) | 1.95 (≈ 7.3 µM) | 1.95 (≈ 7.3 µM) | 3.9 (≈ 14.6 µM) | 1.95 (≈ 7.3 µM) | 0.98 (≈ 3.67 µM) | 15.6 (≈ 58.4 µM) | 0.49 (≈ 1.83 µM) | 3.9 (≈ 14.6 µM) | 1.95 (≈ 7.3 µM) | 0.98 (≈ 3.67 µM) | 0.49 (≈ 1.83 µM) | 3.9 (≈ 14.6 µM) | > 31.3 | 7.8 (≈ 29.2 µM) | 0.49 (≈ 1.83 µM) | > 31.3 | > 31.3 |
